Source: article PMC8963331 (Toxicological Sciences, 2022)

Legend:
[1] = test system: JAK1, JAK2, JAK3, and TYK2; experiment: Human cellular JAK IC50; format: cell-based; conditions: corrected with human plasma protein binding of 85.4%
Time-mated female rats = experiment: Rat embryo–fetal development; format: in vivo; conditions: for Corpora lutea (mean ± SD) / Implantation sites (mean ± SD) / Preimplantation loss (mean ± SD) / Total resorptions (mean ± SD) / Females with live fetuses / Pregnant females: rat EFD; for Females with live fetuses / Pregnant females: 22 total females
How it was run: (§1)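 Time-mated female Crl:CD Sprague Dawley rats, 10–12 weeks old at dosing start, gavaged daily (10 ml/kg) with 0 (vehicle), 30, 100 or 1000 mg/kg/day test compound on GDs 6–17; n = 22/group plus a toxicokinetic group. Cesarean-section counts: corpora lutea, implantation sites, preimplantation loss, resorptions. Fetuses weighed and checked for external, visceral and skeletal (Alizarin Red S, after evisceration) abnormalities. Fetal weights compared by ANCOVA/Dunnett with litter size as covariate.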

[2] = Rat embryo–fetal development; format: in vivo; conditions: female, rat, in vivo, oral
How it was run: as §1

[3] = test system: Time-mated female rabbits; experiment: Rabbit embryo–fetal development; format: in vivo; conditions: for Corpora lutea (mean ± SD) / Implantation sites (mean ± SD) / Preimplantation loss (mean ± SD) / Total resorptions (mean ± SD) / Females with live fetuses / Pregnant females: rabbit EFD; for Females with live fetuses / Pregnant females: 22 total females
How it was run: (§2)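 Time-mated female rabbits, 6–8 months old at dosing start, gavaged daily (10 ml/kg) with vehicle or 10, 30 or 60 mg/kg/day test compound over GDs 7–19; n = 22/group plus a toxicokinetic group. Cesarean-section endpoints: corpora lutea, implantation sites, preimplantation loss, resorptions. Fetuses weighed and examined externally, viscerally and, after evisceration and Alizarin Red S staining, skeletally. Fetal weights analysed by ANCOVA with Dunnett's test, litter size as covariate.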

[4] = Rabbit embryo–fetal development; format: in vivo; conditions: female, rabbit, in vivo, oral
How it was run: as §2

[5] = Rat EFD study: maternal and fetal plasma toxicokinetics; format: in vivo
mouse colitis model = conditions: ref Sandborn et al., 2020; cited from earlier work
[6] = Rat repeat-dose toxicity studies: plasma toxicokinetics; format: in vivo; conditions: female, Sprague-Dawley (Crl:CD), rat, plasma, po, 30 mg/kg/day, 30 mg/kg/day oral, 26 weeks, last day of dosing
[7] = maternal rat, 30 and 100 mg/kg/day
[8] = maternal rat, GD 17, 1000 mg/kg/day

Cc1cc(Nc2cc3ncccc3c(N[C@@H]3C[C@H]4CC[C@@H](C3)N4CCC#N)n2)n[nH]1 [izencitinib, Izencitinib]
human cellular JAK IC50 range, human plasma protein binding corrected [1]: 0.08718 to 0.5501 µg/mL | Corpora lutea (mean ± SD) (Time-mated female rats; 30 mg/kg/day oral GDs 6–17): 14 ± 2.0 | Implantation sites (mean ± SD) (Time-mated female rats; 30 mg/kg/day oral GDs 6–17): 14 ± 2.0 | Preimplantation loss (mean ± SD) (Time-mated female rats; 30 mg/kg/day oral GDs 6–17): 1.0 ± 0.9 | Total resorptions (mean ± SD) (Time-mated female rats; 30 mg/kg/day oral GDs 6–17): 0 ± 0.6 | Females with live fetuses (Time-mated female rats; 30 mg/kg/day oral GDs 6–17): 22 | Pregnant females (Time-mated female rats; 30 mg/kg/day oral GDs 6–17): 22 | Corpora lutea (mean ± SD) (Time-mated female rats; 100 mg/kg/day oral GDs 6–17): 14 ± 2.3 | Implantation sites (mean ± SD) (Time-mated female rats; 100 mg/kg/day oral GDs 6–17): 13 ± 1.8 | Preimplantation loss (mean ± SD) (Time-mated female rats; 100 mg/kg/day oral GDs 6–17): 1.0 ± 1.2 | Total resorptions (mean ± SD) (Time-mated female rats; 100 mg/kg/day oral GDs 6–17): 0 ± 0.7 | Females with live fetuses (Time-mated female rats; 100 mg/kg/day oral GDs 6–17): 22 | Pregnant females (Time-mated female rats; 100 mg/kg/day oral GDs 6–17): 22 | Corpora lutea (mean ± SD) (Time-mated female rats; 1000 mg/kg/day oral GDs 6–17): 14 ± 1.7 | Implantation sites (mean ± SD) (Time-mated female rats; 1000 mg/kg/day oral GDs 6–17): 13 ± 1.9 | Preimplantation loss (mean ± SD) (Time-mated female rats; 1000 mg/kg/day oral GDs 6–17): 1.0 ± 1.0 | Total resorptions (mean ± SD) (Time-mated female rats; 1000 mg/kg/day oral GDs 6–17): 0 ± 1.1 | Females with live fetuses (Time-mated female rats; 1000 mg/kg/day oral GDs 6–17): 22 | Pregnant females (Time-mated female rats; 1000 mg/kg/day oral GDs 6–17): 22 | effects on cesarean section parameters (Time-mated female rats; rat, all doses): no effects | fetal external, visceral, or skeletal malformations (Time-mated female rats; rat, all doses): no observations | NOAEL [2]: 1000 mg/kg/day | effects on fetal parameters ([3]; rabbit): no effects | Corpora lutea (mean ± SD) ([3]; 10 mg/kg/day oral GDs 7–19): 10 ± 1.7 | Implantation sites (mean ± SD) ([3]; 10 mg/kg/day oral GDs 7–19): 10 ± 1.6 | Preimplantation loss (mean ± SD) ([3]; 10 mg/kg/day oral GDs 7–19): 1.0 ± 0.8 | Total resorptions (mean ± SD) ([3]; 10 mg/kg/day oral GDs 7–19): 0 ± 0.4 | Females with live fetuses ([3]; 10 mg/kg/day oral GDs 7–19): 20 | Pregnant females ([3]; 10 mg/kg/day oral GDs 7–19): 22 | Corpora lutea (mean ± SD) ([3]; 30 mg/kg/day oral GDs 7–19): 11 ± 2.0 | Implantation sites (mean ± SD) ([3]; 30 mg/kg/day oral GDs 7–19): 10 ± 1.9 | Preimplantation loss (mean ± SD) ([3]; 30 mg/kg/day oral GDs 7–19): 1.0 ± 0.9 | Total resorptions (mean ± SD) ([3]; 30 mg/kg/day oral GDs 7–19): 0 ± 0.4 | Females with live fetuses ([3]; 30 mg/kg/day oral GDs 7–19): 21 | Pregnant females ([3]; 30 mg/kg/day oral GDs 7–19): 21 | Corpora lutea (mean ± SD) ([3]; 60 mg/kg/day oral GDs 7–19): 11 ± 2.3 | Implantation sites (mean ± SD) ([3]; 60 mg/kg/day oral GDs 7–19): 10 ± 2.8 | Preimplantation loss (mean ± SD) ([3]; 60 mg/kg/day oral GDs 7–19): 1.0 ± 1.5 | Total resorptions (mean ± SD) ([3]; 60 mg/kg/day oral GDs 7–19): 1 ± 1.6 | Females with live fetuses ([3]; 60 mg/kg/day oral GDs 7–19): 21 | Pregnant females ([3]; 60 mg/kg/day oral GDs 7–19): 22 | effects on cesarean section parameters ([3]; rabbit, any dose): no adverse effects | tolerability ([3]; rabbit, up to 60 mg/kg/day): well tolerated | NOAEL [4]: 60 mg/kg/day | Cave:protein-corrected IC50 ratio [5, 7]: < 1 × | Cave:uncorrected IC50 ratio [5, 7]: < 1 × | Mean Cave ([5]; maternal rat, GD 6, 30 mg/kg/day oral): 0.613 ng/mL | Mean Cave ([5]; maternal rat, GD 6, 100 mg/kg/day oral): 2.15 ng/mL | Mean Cave ([5]; maternal rat, GD 6, 1000 mg/kg/day oral): 16.2 ng/mL | Mean Cave ([5]; maternal rat, GD 17, 30 mg/kg/day oral): 0.663 ng/mL | Mean Cave ([5]; maternal rat, GD 17, 100 mg/kg/day oral): 2.88 ng/mL | plasma Cave:protein-corrected JAK IC50 ratio [5, 8]: < 1 × | plasma Cave:uncorrected JAK IC50 ratio [5, 8]: 2 × | time at supratherapeutic plasma levels [5, 8]: 12 to 15 h | Mean Cave ([5]; maternal rat, GD 17, 1000 mg/kg/day oral): 23.8 ng/mL | nonclinical:clinical AUC ratio at the NOAEL ([5]; rat EFD study, 1000 mg/kg/day, vs human 300 mg QD): 10 fold | fetal plasma concentrations, all other samples ([5]; rat fetuses, below lower limit of quantitation): < 1 ng/mL | concentration at 3 h ([5]; rat, fetal plasma, oral, 1000 mg/kg/day): 1.18 ng/mL | JAK inhibitor-associated splenic natural killer (NK) cell reductions (mouse colitis model): spared | AUC(0-t) ([6]; Mean AUC0–24, rat female): 16.7 ng·h/mL | Cmax ([6]; Mean Cmax, rat female): 6.02 ng/mL
